Source: PMC7451030 (European journal of medicinal chemistry, 2020)

Experiments:
human GLUT1 = biological target: T1, human GLUT1 (Homo sapiens, UniProt P11166); assay: GLUT1 transport assay; type: cell-based; details: 100 μM compound
T1 sequence (P11166 1-492): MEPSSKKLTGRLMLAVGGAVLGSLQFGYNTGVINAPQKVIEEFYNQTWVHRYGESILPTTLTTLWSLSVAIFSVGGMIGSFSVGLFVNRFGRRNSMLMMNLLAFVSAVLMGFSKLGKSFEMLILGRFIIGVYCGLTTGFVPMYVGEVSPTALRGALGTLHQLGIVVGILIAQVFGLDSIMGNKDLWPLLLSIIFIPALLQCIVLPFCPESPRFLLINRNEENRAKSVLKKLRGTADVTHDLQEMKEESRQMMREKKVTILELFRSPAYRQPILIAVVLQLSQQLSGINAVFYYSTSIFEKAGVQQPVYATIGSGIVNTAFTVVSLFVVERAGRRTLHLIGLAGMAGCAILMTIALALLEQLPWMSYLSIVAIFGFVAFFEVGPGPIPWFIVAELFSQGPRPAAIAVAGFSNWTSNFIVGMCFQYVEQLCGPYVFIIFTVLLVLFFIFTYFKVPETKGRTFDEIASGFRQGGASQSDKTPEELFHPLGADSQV
Method in brief: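 hxt0 yeast VW4000fgy1 expressing human GLUT1 was grown at 30 °C in SC-uracil with 2% maltose for 2–3 days, then 2% glucose for 1–2 days. Cells were resuspended in PBS pH 7.4 at OD600 ~10 and given 100 µM compound (1% DMSO final). Uptake of 5 mM 14C-glucose ran 10 min, then ice-cold KPi/LiCl quench pH 5.5, filtration and scintillation counting. Activity was taken relative to 1% DMSO and 200 µM phloretin.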

human GLUT4 = biological target: T2, human GLUT4 (Homo sapiens, UniProt P14672); assay: GLUT4 transport assay; type: cell-based; details: 100 μM compound
T2 sequence (P14672 1-509): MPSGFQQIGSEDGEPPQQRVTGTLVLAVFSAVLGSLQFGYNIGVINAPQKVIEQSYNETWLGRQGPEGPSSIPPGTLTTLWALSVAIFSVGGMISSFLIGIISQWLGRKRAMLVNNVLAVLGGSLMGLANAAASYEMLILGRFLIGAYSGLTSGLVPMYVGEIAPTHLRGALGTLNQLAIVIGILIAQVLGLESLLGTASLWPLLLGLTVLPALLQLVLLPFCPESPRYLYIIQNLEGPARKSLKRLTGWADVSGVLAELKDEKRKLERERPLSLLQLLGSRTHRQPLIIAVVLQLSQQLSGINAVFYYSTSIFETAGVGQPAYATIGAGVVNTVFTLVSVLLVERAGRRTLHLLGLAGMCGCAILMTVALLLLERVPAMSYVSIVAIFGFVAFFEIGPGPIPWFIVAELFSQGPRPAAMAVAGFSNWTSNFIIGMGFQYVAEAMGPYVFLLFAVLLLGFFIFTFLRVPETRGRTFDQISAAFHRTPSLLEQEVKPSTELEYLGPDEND
Method in brief: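 GLUT4 was expressed in hxt0 yeast VW4000fgy1erg4 grown at 30 °C in SC-uracil with 1% maltose, then 0.2% glucose. Washed cells were assayed in PBS pH 7.4 at OD600 ~10 with 100 µM compound (1% DMSO final) and 5 mM 14C-glucose for 10 min. The reaction was stopped with cold KPi/LiCl pH 5.5, then filtered and counted by scintillation. Values are relative to 1% DMSO and 200 µM phloretin controls.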

human GLUT5 = assay: GLUT5 transport assay; type: cell-based; details: 100 μM compound; 10 mM C14-fructose
Method in brief: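 VW4000 hxt0 yeast carrying human GLUT5 was grown for 1 day in YEP with 2% maltose and 100 µg/ml G418, then 1–2 days in 2% fructose with G418, at 30 °C. Cells in PBS pH 7.4 at OD600 ~10 received 100 µM compound (1% DMSO final) and 10 mM 14C-fructose for 10 min. Cold quench pH 5.5 and filtration followed, with scintillation read-out. Controls: 1% DMSO and 100 µM MSNBA.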

CEM xenograft tumor = details: for xenograft volume of untreated group relative to treated group: SCID mice, CEM xenograft, doxorubicin 20 mg/kg i.p., F18 50 mg/kg i.p., 18 days
[1] = system: p-mTOR, CDK2, GRP78 and Caspase 3 in F18-treated cells; assay: Western blotting of cell signaling proteins; type: cell-based, human; details: 10 μM, 6 h
Method in brief: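 Treated cells were washed in cold PBS and lysed in Laemmli buffer (62.5 mM Tris-HCl pH 6.8, 10% glycerol, 2% SDS) with protease inhibitors, then sonicated and protein quantified. Membranes were blocked 45 min in PBS-Tween-5% milk. Primary antibodies ran 3 h and secondary 1 h, both at room temperature. Controls: untreated and staurosporine.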

normal WBCs = assay: MTT viability assay on non-transformed WBCs; type: cell-based, human; details: 187.2 μM vs 1.7 μM
CEM cells = assay: Cell cycle analysis by flow cytometry; type: cell-based, human; details: CEM, 10, 25 or 50 μM, 72 h
[2] = Differential Nuclear Staining; type: cell-based; details: human
Method in brief: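 CC50 determined by DNS assay in CCRF-CEM (RPMI) and in non-cancerous HS-27 fibroblasts (DMEM). Both media had 10% FBS and penicillin/streptomycin, at 37 °C and 5% CO2. Cells were seeded at 10,000/well (HS-27 at 3,000/well) and treated at 0.5–100 µM for 48 h, in quadruplicate. Hoechst and PI were added 2 h before imaging. Controls: DMSO, H2O2 and untreated. Ratio = HS-27 CC50 / CEM CC50.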

GLUT1 = details: read-out: GLUT1 IC50; commercially available GLUT1 inhibitor; cited from earlier work

Compound | decrease of relative transport activity of GLUT1, primary screen (human GLUT1) | decrease of relative transport activity of GLUT4, primary screen (human GLUT4) | inhibition of GLUT5 transport activity, primary screen (human GLUT5) | xenograft volume of untreated group relative to treated group (CEM xenograft tumor) | further results
Cc1cccc2sc(NC(=O)CN3C(=O)S/C(=C/c4ccco4)C3=O)nc12 [Compound F8, 2-(5-(Furan-2-ylmethylene)-2,4-dioxothiazolidin-3-yl)-N-(4-methylbenzo[d]thiazol-2-yl)acetamide] | at least 50% | at least 50% | – | – | –
O=C(CN1C(=O)S/C(=C/c2ccco2)C1=O)Nc1ccc([N+](=O)[O-])cc1 [Compound F14, 2-(5-(Furan-2-ylmethylene)-2,4-dioxothiazolidin-3-yl)-N-(4-nitrophenyl) acetamide] | did not inhibit | did not inhibit | did not inhibit | – | –
O=C(CN1C(=O)S/C(=C/c2ccco2)C1=O)Nc1nc2ccccc2s1 [Compound F18, N-(benzo[d]thiazol-2-yl)-2-(5-(furan-2-ylmethylene)-2,4-dioxothiazolidin-3-yl)acetamide] | at least 50% | at least 50% | neither F18 nor F19 affected the transport activity of GLUT5 | ~2 times | weight loss or signs of toxicity (CEM xenograft tumor; mouse, in vivo, ip, 50 mg/kg): no considerable weight loss or any other noticeable signs of toxicity; caspase 3 [1]: activation; level of CDK2 [1]: decrease; level of endoplasmic stress marker GRP78 [1]: increase; level of phosphorylated mTOR [1]: decrease; GLUT1 relative activity retained (human GLUT1): almost completely; ratio of IC50 WBCs to CEM cell line (normal WBCs): 100 times; cell cycle effect (CEM cells): arrest of the cell cycle in the sub G0/G1phase
O=C(CN1C(=O)S/C(=C/c2ccco2)C1=O)Nc1ccc(Cl)c(Cl)c1 [Compound F19, N-(3,4-dichlorophenyl)-2-(5-(furan-2-ylmethylene)-2,4-dioxothiazolidin-3-yl) acetamide] | at least 50% | at least 50% | neither F18 nor F19 affected the transport activity of GLUT5 | – | selectivity ratio at 48 h [2]: > 12.8
CC(=O)CC(=O)Nc1ccc(Cl)c(C(F)(F)F)c1 [Fasentin] | – | – | – | – | IC50 (GLUT1): 10 µM
COc1cccc2c1C(=O)c1c(O)c3c(c(O)c1C2=O)C[C@@](O)(C(=O)CO)C[C@@H]3O[C@H]1C[C@H](N)[C@H](O)[C@H](C)O1 [doxorubicin, reference compound] | – | – | – | approximately 1.5 times | –
